pIC50: −log10 of the molar value. The source made the active and inactive calls. The calls are words filed in the database; no cut-off is given here.
What was measured:
Histone deacetylase 3 = Histone deacetylase 3 (Homo sapiens, UniProt O15379); test: Inhibition of human recombinant full length C-terminal His-tagged HDAC3 (1 to 428 residues) expressed in baculovirus infected insect cells using RHK-K(Ac)-AMC as substrate after 60 mins by fluorimetry analysis
In short: (§1)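 Isoform assays run by an outside contractor. […] Trichostatin A tested in parallel the same way as control.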

Histone deacetylase 2 = Histone deacetylase 2 (Homo sapiens, UniProt Q92769); test: Inhibition of recombinant human GST-tagged HDAC2 (1 to 488 residues) expressed in baculovirus infected sf21 cells using RHK-K(Ac)-AMC as substrate after 60 mins by fluorimetry assay; in short: as §1
Histone deacetylase 2, sequence (Q92769 whole entry, the tested form may be a part): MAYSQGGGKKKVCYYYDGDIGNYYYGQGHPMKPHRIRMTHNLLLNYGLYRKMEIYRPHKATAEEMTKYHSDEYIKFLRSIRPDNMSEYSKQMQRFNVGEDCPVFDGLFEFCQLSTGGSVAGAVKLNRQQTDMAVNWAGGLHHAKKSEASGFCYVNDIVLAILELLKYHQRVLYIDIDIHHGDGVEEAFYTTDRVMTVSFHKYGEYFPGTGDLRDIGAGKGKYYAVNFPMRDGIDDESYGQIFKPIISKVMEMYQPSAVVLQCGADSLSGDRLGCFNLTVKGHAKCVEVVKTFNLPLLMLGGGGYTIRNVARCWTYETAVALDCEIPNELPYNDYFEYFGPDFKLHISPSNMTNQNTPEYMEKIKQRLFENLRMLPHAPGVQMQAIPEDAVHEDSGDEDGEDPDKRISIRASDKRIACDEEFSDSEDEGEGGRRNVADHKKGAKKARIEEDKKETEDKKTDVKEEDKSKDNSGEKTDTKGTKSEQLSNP

[1] = target: Heat shock protein HSP 90-alpha (Homo sapiens, UniProt P07900); test: Inhibition of FITC-geldanamycin binding to recombinant human full-length C-terminal His-tagged HSP90alpha expressed in Escherichia coli after 3 hrs by fluorescence polarization assay
[2] = target: Histone deacetylase (Homo sapiens) (UniProt Q13547+O15379+Q9UBN7+Q92769+Q9UQL6+Q8WUI4+Q9BY41+Q96DB2+P56524+Q9UKV0+Q969S8); test: Inhibition of HDAC in human H1975 cells assessed as alpha tubulin acetylation after 24 hrs by Western blot analysis; type: cell-based
In short: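 Whole-cell lysates from H1975 cells after 24 h culture with compound at the indicated concentrations. Acetylated α-tubulin and acetylated histone H3 detected by immunoblot: SDS-PAGE, PVDF transfer, primary antibody overnight at 4°C, HRP secondary, ECL. Repeated at least three times.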

Histone deacetylase 1 = Histone deacetylase 1 (Homo sapiens, UniProt Q13547); test: Inhibition of recombinant full length human FLAG/His-tagged HDAC1 (1 to 482 residues) expressed in baculovirus infected insect cells using RHK-K(Ac)-AMC as substrate measured after 60 mins by fluorimetric assay; in short: as §1
Histone deacetylase 1, sequence (Q13547 whole entry, the tested form may be a part): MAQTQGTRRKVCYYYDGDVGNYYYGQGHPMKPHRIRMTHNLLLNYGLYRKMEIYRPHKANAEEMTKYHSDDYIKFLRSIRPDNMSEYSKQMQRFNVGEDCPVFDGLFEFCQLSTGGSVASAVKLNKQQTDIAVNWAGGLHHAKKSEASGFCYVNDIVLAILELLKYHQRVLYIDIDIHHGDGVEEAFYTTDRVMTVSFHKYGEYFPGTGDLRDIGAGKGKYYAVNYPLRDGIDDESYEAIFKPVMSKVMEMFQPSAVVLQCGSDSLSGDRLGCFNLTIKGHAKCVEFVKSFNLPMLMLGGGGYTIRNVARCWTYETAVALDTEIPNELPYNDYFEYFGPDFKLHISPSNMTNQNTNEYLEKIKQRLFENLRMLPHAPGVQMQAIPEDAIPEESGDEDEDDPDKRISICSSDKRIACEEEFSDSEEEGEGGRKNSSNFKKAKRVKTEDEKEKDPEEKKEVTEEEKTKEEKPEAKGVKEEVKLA

Histone deacetylase 5 = Histone deacetylase 5 (Homo sapiens, UniProt Q9UQL6); test: Inhibition of recombinant human C-terminal His-fusion tagged HDAC5 (657 to 1123 residues) expressed in baculovirus infected insect cells using Boc-K(Ac)-AMC as substrate after 60 mins by fluorimetry analysis; in short: as §1
Histone deacetylase 5, sequence (Q9UQL6 whole entry, the tested form may be a part): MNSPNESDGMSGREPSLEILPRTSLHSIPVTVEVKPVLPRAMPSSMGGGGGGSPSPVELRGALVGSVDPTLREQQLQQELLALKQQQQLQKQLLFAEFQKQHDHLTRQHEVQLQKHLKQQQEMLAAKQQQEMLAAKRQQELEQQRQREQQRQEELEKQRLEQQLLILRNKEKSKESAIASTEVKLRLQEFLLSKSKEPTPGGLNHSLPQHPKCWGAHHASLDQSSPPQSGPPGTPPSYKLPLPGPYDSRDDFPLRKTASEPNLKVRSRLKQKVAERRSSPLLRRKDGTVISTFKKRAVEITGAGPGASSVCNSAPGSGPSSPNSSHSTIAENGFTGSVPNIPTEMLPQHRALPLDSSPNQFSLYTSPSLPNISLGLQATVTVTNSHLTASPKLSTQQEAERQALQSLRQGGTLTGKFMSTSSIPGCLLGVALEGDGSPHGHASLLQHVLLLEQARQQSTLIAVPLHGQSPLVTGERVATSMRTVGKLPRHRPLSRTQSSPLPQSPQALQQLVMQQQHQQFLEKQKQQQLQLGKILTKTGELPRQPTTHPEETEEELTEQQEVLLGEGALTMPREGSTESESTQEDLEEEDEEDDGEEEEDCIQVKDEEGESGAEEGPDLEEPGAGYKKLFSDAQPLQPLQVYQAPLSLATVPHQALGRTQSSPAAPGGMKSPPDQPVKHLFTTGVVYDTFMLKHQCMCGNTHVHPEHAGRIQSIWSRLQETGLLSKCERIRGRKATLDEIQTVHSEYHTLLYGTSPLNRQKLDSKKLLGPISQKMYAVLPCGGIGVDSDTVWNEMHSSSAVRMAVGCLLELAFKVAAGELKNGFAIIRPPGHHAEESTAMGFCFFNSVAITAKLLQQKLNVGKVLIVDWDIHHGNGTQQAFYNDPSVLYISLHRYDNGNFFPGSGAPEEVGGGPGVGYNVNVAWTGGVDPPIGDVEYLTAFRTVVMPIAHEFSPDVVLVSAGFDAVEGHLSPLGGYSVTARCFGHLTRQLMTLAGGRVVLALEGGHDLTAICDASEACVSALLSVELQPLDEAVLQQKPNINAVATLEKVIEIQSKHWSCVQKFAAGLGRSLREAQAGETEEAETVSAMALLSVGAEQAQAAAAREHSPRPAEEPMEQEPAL

Histone deacetylase 9 = Histone deacetylase 9 (Homo sapiens, UniProt Q9UKV0); test: Inhibition of human HDAC9 using (Boc-Lys(trifluoroacetyl)-AMC) as substrate by fluorescence assay; in short: as §1
Histone deacetylase 9, sequence (Q9UKV0 whole entry): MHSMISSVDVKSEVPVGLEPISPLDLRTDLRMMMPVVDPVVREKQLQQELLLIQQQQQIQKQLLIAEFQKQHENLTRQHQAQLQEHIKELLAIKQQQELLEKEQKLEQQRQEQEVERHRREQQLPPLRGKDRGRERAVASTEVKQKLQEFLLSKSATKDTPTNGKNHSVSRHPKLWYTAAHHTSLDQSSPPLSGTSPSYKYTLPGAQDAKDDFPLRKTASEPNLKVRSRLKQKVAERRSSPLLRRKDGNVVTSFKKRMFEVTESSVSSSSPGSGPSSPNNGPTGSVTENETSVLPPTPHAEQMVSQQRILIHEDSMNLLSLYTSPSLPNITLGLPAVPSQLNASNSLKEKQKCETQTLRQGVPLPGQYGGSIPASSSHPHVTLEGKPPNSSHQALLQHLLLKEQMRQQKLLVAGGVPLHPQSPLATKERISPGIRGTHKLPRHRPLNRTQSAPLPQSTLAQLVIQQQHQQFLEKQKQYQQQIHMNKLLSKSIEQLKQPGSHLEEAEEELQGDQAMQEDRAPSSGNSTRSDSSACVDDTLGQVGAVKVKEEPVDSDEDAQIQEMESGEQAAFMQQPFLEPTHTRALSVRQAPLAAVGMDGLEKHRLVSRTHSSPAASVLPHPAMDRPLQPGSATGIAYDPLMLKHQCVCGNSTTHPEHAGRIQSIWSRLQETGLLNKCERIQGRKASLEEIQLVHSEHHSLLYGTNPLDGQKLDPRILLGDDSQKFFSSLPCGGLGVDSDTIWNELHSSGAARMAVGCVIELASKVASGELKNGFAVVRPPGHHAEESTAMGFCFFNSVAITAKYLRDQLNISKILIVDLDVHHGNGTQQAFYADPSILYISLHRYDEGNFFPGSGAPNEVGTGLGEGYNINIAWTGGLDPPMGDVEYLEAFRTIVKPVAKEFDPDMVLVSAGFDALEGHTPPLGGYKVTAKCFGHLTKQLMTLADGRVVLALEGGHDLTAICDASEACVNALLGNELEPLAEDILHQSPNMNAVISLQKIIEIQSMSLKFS

NCI-H1975 [3] = test: Induction of apoptosis in human NCI-H1975 cells assessed as activation of caspase 9 at 0.1 to 3 uM measured after 48 hrs immunoblot analysis; type: functional, cell-based
In short: (§2)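 H1975 cells cultured with compound at the indicated concentrations for 48 h, then immunoblotted with the indicated antibodies. Lysis buffer was ice-cold RIPA-type with phosphatase and protease inhibitors, 30 min on ice. Proteins separated on 8-15% SDS-PAGE, transferred to PVDF, primary antibody overnight at 4°C, HRP secondary 1 h at room temperature, ECL detection.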

[4] = target: T1, Heat shock protein HSP90 (Homo sapiens) (UniProt P07900+P08238); test: Inhibition of HSP90 in human H1975 cells assessed as downregulation of SRC protein level by Western blot analysis; type: cell-based
In short: (§3)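 H1975 cells given DMSO or 0.1-3 μM compound for 24 h, or 1 μM for varying times. HSP70 and HSP90 client proteins detected by Western blot of whole-cell lysates, with GAPDH as internal control. Repeated in at least three independent experiments.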

[5] = target: T1, Heat shock protein HSP90 (Homo sapiens); test: Inhibition of HSP90 in human H1975 cells assessed as downregulation of Rb protein level by Western blot analysis; type: cell-based; in short: as §3
NCI-H1975 [6] = test: Induction of apoptosis in human NCI-H1975 cells assessed as activation of gamma H2AX at 0.1 to 3 uM measured after 48 hrs immunoblot analysis; type: functional, cell-based; in short: as §2

Histone deacetylase 3, sequence (O15379 whole entry, the tested form may be a part, canonical isoform): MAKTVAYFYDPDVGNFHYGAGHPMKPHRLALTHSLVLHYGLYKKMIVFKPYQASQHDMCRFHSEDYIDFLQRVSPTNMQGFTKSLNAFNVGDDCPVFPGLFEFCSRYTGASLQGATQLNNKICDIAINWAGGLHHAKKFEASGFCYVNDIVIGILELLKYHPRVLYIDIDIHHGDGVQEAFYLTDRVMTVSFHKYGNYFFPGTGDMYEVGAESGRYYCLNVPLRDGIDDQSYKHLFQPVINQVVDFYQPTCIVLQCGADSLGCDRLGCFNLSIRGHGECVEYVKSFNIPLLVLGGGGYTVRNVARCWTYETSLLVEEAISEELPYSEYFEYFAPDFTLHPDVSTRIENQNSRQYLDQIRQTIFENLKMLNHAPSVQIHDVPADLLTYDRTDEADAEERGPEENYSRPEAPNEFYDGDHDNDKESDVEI

| Structure (SMILES) | pIC50 (Histone deacetylase 3) | pIC50 (Histone deacetylase 2) | pIC50 [1] | inhibition [2] | pIC50 (Histone deacetylase 1) | pIC50 (Histone deacetylase 5) | pIC50 (Histone deacetylase 9) | Activity (NCI-H1975 [3]) | inhibition [4] | inhibition [5] | Activity (NCI-H1975 [6]) |
| --- | --- | --- | --- | --- | --- | --- | --- | --- | --- | --- | --- |
| CC(C)c1cc(C(=O)N(C)c2ccc(NC(=O)CCCCCCCC(=O)NO)cc2)c(O)cc1O | 5.84 | 5.31 | 7.11 | Dose-dependent effect | 5.22 | 5.27 | < 5.00 | Active | Active | Active | Active |
| CC(C)c1cc(C(=O)N(C)c2ccc(NC(=O)CCCCCCC(=O)NO)cc2)c(O)cc1O | 5.69 | 5.92 | 6.82 | Dose-dependent effect | 5.88 | 5.10 | < 5.00 | Active | Active | Active | Active |

— ChEMBL document CHEMBL4373735, “N-alkyl-hydroxybenzoyl anilide hydroxamates as dual inhibitors of HDAC and HSP90, downregulating IFN-γ induced PD-L1 expression” (Eur J Med Chem, 2020)
